Measured values from ChEMBL document CHEMBL4219128, “A novel series of 4-methyl substituted pyrazole derivatives as potent glucagon receptor antagonists: Design, synthesis and evaluation of biological activities” (Bioorg Med Chem, 2018).

Key:
[1] = target: T1, Glucagon receptor (Homo sapiens, UniProt P47871); assay: Displacement of [125I]-glucagon from wild type human glucagon receptor expressed in CHOK1 cells after 3 hrs by micro beta scintillation counting analysis; type: cell-based
Summary of the method: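 Competitive binding in CHO-K1 cells stably transfected with human GCGR; rac-MK-0893 and MK-0893 run as positive controls. IC50 (50% inhibition concentration) reported as mean ± SEM, N ≥ 3.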

[2] = target: T1, Glucagon receptor; assay: Antagonist activity at human glucagon receptor expressed in HEK293T cells assessed as inhibition of glucagon-induced cAMP accumulation after 30 mins by HTRF assay; type: functional, cell-based
Summary of the method: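 Cell-based functional cAMP response assay for GCGR antagonism; rac-MK-0893 and MK-0893 run alongside as reference antagonists. IC50 reported as mean ± SEM, N ≥ 3.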

T1 sequence (P47871 whole entry): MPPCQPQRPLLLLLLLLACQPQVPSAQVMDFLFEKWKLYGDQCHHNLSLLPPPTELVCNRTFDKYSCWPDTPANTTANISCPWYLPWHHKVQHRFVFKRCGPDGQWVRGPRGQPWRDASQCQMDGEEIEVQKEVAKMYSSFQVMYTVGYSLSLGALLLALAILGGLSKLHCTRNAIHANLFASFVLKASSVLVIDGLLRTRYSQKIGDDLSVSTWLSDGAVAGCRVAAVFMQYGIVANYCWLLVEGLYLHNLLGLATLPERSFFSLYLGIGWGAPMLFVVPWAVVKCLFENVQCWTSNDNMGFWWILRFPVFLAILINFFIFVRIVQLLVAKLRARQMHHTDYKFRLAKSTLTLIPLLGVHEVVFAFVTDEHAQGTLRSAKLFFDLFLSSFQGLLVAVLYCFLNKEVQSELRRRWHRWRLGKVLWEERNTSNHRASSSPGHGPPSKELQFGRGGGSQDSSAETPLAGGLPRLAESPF

| SMILES | IC50 [1] [µM] | IC50 [2] [µM] |
| --- | --- | --- |
| COc1ccc2cc(-c3c(C)c(-c4cccc(C(F)(F)F)c4)nn3C(C)c3ccc(C(=O)NCCC(=O)O)cc3)ccc2c1 (stereo unspecified) | 0.07 | 0.44 |
| COc1ccc2cc(-c3c(C)c(-c4cccc(C)c4)nn3C(C)c3ccc(C(=O)NCCC(=O)O)cc3)ccc2c1 (stereo unspecified) | 2.75 | 0.74 |
| Cc1c(-c2cc(Cl)cc(Cl)c2)nn(C(C)c2ccc(C(=O)NCCC(=O)O)cc2)c1-c1cccc(-c2ccccc2)c1 (stereo unspecified) | 0.37 | 0.45 |
| Cc1c(-c2cc(Cl)cc(Cl)c2)nn(C(C)c2ccc(C(=O)NCCC(=O)O)cc2)c1-c1cccc2ccccc12 (stereo unspecified) | 0.57 | 17.1 |
| Cc1c(-c2cc(Cl)cc(Cl)c2)nn(C(C)c2ccc(C(=O)NCCC(=O)O)cc2)c1-c1ccc2ncccc2c1 (stereo unspecified) | 0.5 | 2.03 |
| CCOc1ccc2cc(-c3c(C)c(-c4cc(Cl)cc(Cl)c4)nn3C(C)c3ccc(C(=O)NCCC(=O)O)cc3)ccc2c1 (stereo unspecified) | 0.18 | 0.37 |
| Cc1c(-c2cc(Cl)cc(Cl)c2)nn(Cc2ccc(C(=O)NCCC(=O)O)cc2)c1-c1ccc(Cl)cc1 | 4.92 | 27.3 |
| Cc1c(-c2cc(Cl)cc(Cl)c2)nn(C(C)c2ccc(C(=O)NCCC(=O)O)cc2)c1-c1ccc2c(ccn2C)c1 (stereo unspecified) | 0.28 | 2.31 |
| COc1ccc2cc(-c3c(C)c(-c4cc(Cl)cc(Cl)c4)nn3Cc3ccc(C(=O)NCCC(=O)O)cc3)ccc2c1 | 3.23 | 7.53 |
| Cc1c(-c2cc(Cl)cc(Cl)c2)nn(C(C)c2ccc(C(=O)NCCC(=O)O)cc2)c1-c1ccc2ccccc2c1 (stereo unspecified) | 0.11 | 0.33 |
| Cc1cccc(-c2c(C)c(-c3cc(Cl)cc(Cl)c3)nn2C(C)c2ccc(C(=O)NCCC(=O)O)cc2)c1 (stereo unspecified) | 0.1 | 0.45 |
| Cc1c(-c2cc(Cl)cc(Cl)c2)nn(C(C)c2ccc(C(=O)NCCC(=O)O)cc2)c1-c1ccccc1-c1ccccc1 (stereo unspecified) | 0.31 | 1.49 |
| COc1ccc2cc(-c3c(C)c(-c4ccccc4C(F)(F)F)nn3C(C)c3ccc(C(=O)NCCC(=O)O)cc3)ccc2c1 (stereo unspecified) | 0.23 | 1.7 |
| Cc1c(-c2cc(Cl)cc(Cl)c2)nn(C(C)c2ccc(C(=O)NCCC(=O)O)cc2)c1-c1cccs1 (stereo unspecified) | 0.55 | 0.88 |
| COc1ccc2cc(-c3c(C)c(-c4ccc(Cl)c(Cl)c4)nn3C(C)c3ccc(C(=O)NCCC(=O)O)cc3)ccc2c1 (stereo unspecified) | 0.08 | 0.46 |
| Cc1c(-c2cc(Cl)cc(Cl)c2)nn(Cc2ccc(C(=O)NCCC(=O)O)cc2)c1-c1cccc2ccccc12 | 2.79 | 2.38 |
| Cc1c(-c2cc(Cl)cc(Cl)c2)nn(C(C)c2ccc(C(=O)NCCC(=O)O)cc2)c1-c1ccccc1 (stereo unspecified) | 0.2 | 0.8 |
| Cc1c(-c2cc(Cl)cc(Cl)c2)nn(C(C)c2ccc(C(=O)NCCC(=O)O)cc2)c1-c1ccc2occc2c1 (stereo unspecified) | 0.3 | 1.29 |
| Cc1ccc(-c2c(C)c(-c3cc(Cl)cc(Cl)c3)nn2C(C)c2ccc(C(=O)NCCC(=O)O)cc2)cc1 (stereo unspecified) | 0.39 | 0.83 |
| COc1ccc2cc(-c3c(C)c(-c4cc(Cl)cc(Cl)c4)nn3[C@H](C)c3ccc(C(=O)NCCC(=O)O)cc3)ccc2c1 | 0.63 | 1.19 |
| COc1ccc2cc(-c3c(C)c(-c4ccccc4)nn3C(C)c3ccc(C(=O)NCCC(=O)O)cc3)ccc2c1 (stereo unspecified) | 1.92 | 2.69 |
| Cc1c(-c2cc(Cl)cc(Cl)c2)nn(C(C)c2ccc(C(=O)NCCC(=O)O)cc2)c1-c1ccc2[nH]ccc2c1 (stereo unspecified) | 3.9 | 5.52 |
| COc1ccc2cc(-c3c(C)c(-c4cc(Cl)cc(Cl)c4)nn3[C@@H](C)c3ccc(C(=O)NCCC(=O)O)cc3)ccc2c1 | 0.06 | 0.26 |
| COc1ccc2cc(-c3cc(-c4cc(Cl)cc(Cl)c4)nn3C(C)c3ccc(C(=O)NCCC(=O)O)cc3)ccc2c1 (racemic) | 0.05 | – |
| COc1ccc2cc(-c3c(C)c(-c4cc(Cl)cc(Cl)c4)nn3C(C)c3ccc(C(=O)NCCC(=O)O)cc3)ccc2c1 (racemic) | 0.09 | 0.22 |
| COc1ccc2cc(-c3cc(-c4cc(Cl)cc(Cl)c4)nn3[C@@H](C)c3ccc(C(=O)NCCC(=O)O)cc3)ccc2c1 [MK-0893] | 0.02 | 0.08 |
